Reference: ChEMBL document CHEMBL4364271, “Unveiling the Importance of Amide Protons in CSP:ComD Interactions in Streptococcus pneumoniae” (ACS Med Chem Lett, 2019)
pEC50, pIC50: −log10 of the molar value. Calls of active or inactive are those of the source. The rule behind the calls is not given here. Non-standard residues stand in square brackets, D forms with d. Residues, ends and D or L forms follow the SMILES beside them. NMeE = CN[C@@H](CCC(=O)O)C(=O)O; NMeQ = CN[C@@H](CCC(N)=O)C(=O)O; NMeK = CN[C@@H](CCCCN)C(=O)O; NMeM = CN[C@@H](CCSC)C(=O)O

Assays:
[1] = Metabolic stability in human plasma assessed as half-life at 0.33 mM measured for 3 hrs by RP-HPLC analysis; type: ADME, cell-free
[2] = test system: Streptococcus pneumoniae TIGR4; assay: Agonist activity at ComD2 receptor in Streptococcus pneumoniae TIGR4 harboring pcomX/lacZ reporter gene at 10 uM incubated for 30 mins by ONPG based beta-galactosidase assay relative to native CSP2
How it was run: (§1)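 Single-dose screen of synthetic peptide at 10 μM in wild-type reporter strains (D39 for ComD1, TIGR4 for ComD2) producing their own CSP and carrying lacZ under the comX promoter. β-gal activity in Miller units normalized to native CSP (CSP1 or CSP2, 100%); DMSO 0%. Triplicates over three separate trials.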

[3] = test system: Streptococcus pneumoniae D39; assay: Agonist activity at ComD1 receptor in Streptococcus pneumoniae D39 harboring pcomX/lacZ reporter gene at 10 uM incubated for 30 mins by ONPG based beta-galactosidase assay relative to native CSP1; how it was run: as §1
[4] = Metabolic stability in aqueous ammonium carbonate solution assessed as trypsin/chymotrypsin (unknown origin)-mediated drug degradation by measuring half life at 0.05 ug/ml incubated in shaking conditions in presence of trypsin/chymotrpsin and measured for 48 hrs by RP-HPLC analysis; type: ADME; details: human
[5] = Agonist activity at ComD1 receptor in Streptococcus pneumoniae D39 harboring pcomX/lacZ reporter gene incubated for 30 mins by ONPG based beta-galactosidase assay
How it was run: (§2)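 Dose-response in wild-type lacZ reporter strains (comX promoter; D39 for ComD1, TIGR4 for ComD2) producing native CSP. Peptides tested over a range of concentrations. β-gal read-out (Miller units) normalized to native CSP. EC50 reported with 95% confidence interval.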

[6] = Agonist activity at ComD2 receptor in Streptococcus pneumoniae TIGR4 harboring pcomX/lacZ reporter gene incubated for 30 mins by ONPG based beta-galactosidase assay; how it was run: as §2
[7] = test system: Streptococcus pneumoniae TIGR4; assay: Antagonist activity at ComD2 receptor in Streptococcus pneumoniae TIGR4 harboring pcomX/lacZ reporter gene assessed as inhibition of CSP2-stimulated maximum signal at 10 uM preincubated for 30 mins followed by 250 nM CSP2 addition by ONPG based beta-galactosidase assay relative to native CSP2
How it was run: (§3)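 Inhibition screen: peptides at 10 μM against CSP1 50 nM (D39, ComD1) or CSP2 250 nM (TIGR4, ComD2), in comX-lacZ reporter strains. β-gal Miller units normalized to CSP alone (100%) and DMSO (0%). Triplicates over three separate trials.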

[8] = Solubility of the compound in ammonium carbonate solution at pH 8; type: physicochemical; details: buffer
[9] = test system: Streptococcus pneumoniae D39; assay: Antagonist activity at ComD1 receptor in Streptococcus pneumoniae D39 harboring pcomX/lacZ reporter gene assessed as inhibiton of CSP1-stimulated maximum signal at 10 uM preincubated for 30 mins followed by 50 nM CSP1 addition by ONPG based beta-galactosidase assay relative to native CSP1; how it was run: as §3
[10] = Antagonist activity at ComD2 receptor in Streptococcus pneumoniae TIGR4 harboring pcomX/lacZ reporter gene assessed as inhibition of CSP2-stimulated maximum signal preincubated for 30 mins followed by 250 nM native CSP2 addition by ONPG based beta-galactosidase assay
How it was run: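 Comx-lacZ β-gal reporter inhibition in D39 (ComD1, CSP1 50 nM) or TIGR4 (ComD2, CSP2 250 nM). Peptides tested over a range of concentrations against the stimulating CSP. Miller units normalized to CSP alone. IC50 given with 95% confidence interval.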

[11] = species on record: Homo sapiens; assay: Metabolic stability in aqueous ammonium carbonate solution assessed as trypsin/chymotrypsin (unknown origin)-mediated drug degradation by measuring half life at 0.05 ug/ml incubated in shaking conditions and measured for 24 hrs by RP-HPLC analysis

Row | Compound | half-life at 330 µM [1] [h] | Activity [2] | Activity [3] | half-life at 0.05 ug/ml [4] [h] | pEC50 [5] | pEC50 [6] | inhibition [7] [%] | solubility [8] | inhibition [9] | pIC50 [10] | T1/2 [11] [h]
1 | CC[C@H](C)[C@H](NC(=O)[C@H](Cc1ccccc1)NC(=O)[C@H](CC(=O)O)NC(=O)[C@H](CCCNC(=N)N)NC(=O)[C@H](Cc1ccccc1)NC(=O)[C@H](Cc1ccccc1)NC(=O)[C@H](CCCCN)N(C)C(=O)[C@H](CO)NC(=O)[C@H](CC(C)C)NC(=O)[C@H](CCCNC(=N)N)NC(=O)[C@H](CCSC)NC(=O)[C@@H](N)CCC(=O)O)C(=O)N[C@@H](CC(C)C)C(=O)N[C@@H](CCC(N)=O)C(=O)N[C@@H](CCCNC(=N)N)C(=O)O (H-EMRLS[NMeK]FFRDFILQR-OH) | < 0.5 | inactive | > 75% | > 48 | 7.19 | < 6.00 | – | – | – | – | –
2 | CC[C@H](C)[C@H](NC(=O)[C@H](CCCNC(=N)N)NC(=O)[C@H](CCSC)N(C)C(=O)[C@@H](N)CCC(=O)O)C(=O)N[C@@H](CO)C(=O)N[C@@H](CCCNC(=N)N)C(=O)N[C@H](C(=O)N[C@H](C(=O)N[C@@H](CC(C)C)C(=O)N[C@@H](CC(=O)O)C(=O)N[C@@H](Cc1ccccc1)C(=O)N[C@@H](CC(C)C)C(=O)N[C@@H](Cc1ccccc1)C(=O)O)[C@@H](C)CC)[C@@H](C)CC (H-E[NMeM]RISRIILDFLF-OH) | – | – | inactive | – | – | – | > 50 | Insoluble | inactive | < 6.00 | –
3 | CC[C@H](C)[C@H](NC(=O)[C@H](Cc1ccccc1)NC(=O)[C@H](CC(=O)O)NC(=O)[C@H](CCCNC(=N)N)NC(=O)[C@H](Cc1ccccc1)NC(=O)[C@H](Cc1ccccc1)NC(=O)[C@H](CCCCN)NC(=O)[C@H](CO)NC(=O)[C@H](CC(C)C)NC(=O)[C@H](CCCNC(=N)N)NC(=O)[C@H](CCSC)NC(=O)[C@@H](N)CCC(=O)O)C(=O)N[C@@H](CC(C)C)C(=O)N(C)[C@@H](CCC(N)=O)C(=O)N[C@@H](CCCNC(=N)N)C(=O)O (H-EMRLSKFFRDFIL[NMeQ]R-OH) | 2 | inactive | > 75% | 6 | 7.17 | – | – | – | – | – | –
4 | CC[C@H](C)[C@H](NC(=O)[C@H](Cc1ccccc1)NC(=O)[C@H](CC(=O)O)NC(=O)[C@H](CCCNC(=N)N)NC(=O)[C@H](Cc1ccccc1)NC(=O)[C@H](Cc1ccccc1)NC(=O)[C@H](CCCCN)NC(=O)[C@H](CO)NC(=O)[C@H](CC(C)C)NC(=O)[C@H](CCCNC(=N)N)NC(=O)[C@H](CCSC)NC(=O)[C@@H](N)CCC(=O)O)C(=O)N[C@@H](CC(C)C)C(=O)N[C@@H](CCC(N)=O)C(=O)N[C@@H](CCCNC(=N)N)C(=O)N[C@@H](CCCCN)C(=O)N[C@@H](CCCCN)C(=O)O | – | – | – | – | 8.00 | – | – | – | – | – | 1.5
5 | CC[C@H](C)[C@H](NC(=O)[C@H](CCCNC(=N)N)NC(=O)[C@H](CCSC)NC(=O)[C@H](CCC(=O)O)NC)C(=O)N[C@@H](CO)C(=O)N[C@@H](CCCNC(=N)N)C(=O)N[C@H](C(=O)N[C@H](C(=O)N[C@@H](CC(C)C)C(=O)N[C@@H](CC(=O)O)C(=O)N[C@@H](Cc1ccccc1)C(=O)N[C@@H](CC(C)C)C(=O)N[C@@H](Cc1ccccc1)C(=O)O)[C@@H](C)CC)[C@@H](C)CC (H-[NMeE]MRISRIILDFLF-OH) | – | – | inactive | – | – | – | > 50 | Insoluble | inactive | < 6.00 | –
